# ChEMBL document CHEMBL2311246 (Bioorg Med Chem, 2013)
# pIC50: −log10 of the molar value. Active and inactive are the calls of the source. The calls are words filed in the database; no cut-off is given here.
# Experiments:
# DU-145 = experiment: Antiproliferative activity against human DU145 cells after 72 hrs after ATPlite kit assay; type: functional, cell-based; settings: DU-145, 72 h
# How it was run: (§1)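 10,000 cells per well plated, incubated overnight, then exposed to increasing compound concentrations for 72 h. Viability read by ATPlite luminescence. IC50 obtained by linear regression. Prostate lines (DU145, PC-3, LNCaP) are ATCC stocks. LNCaP culture was modified from the earlier method.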
# [1] = Antiproliferative activity against human Huh7.5.1 cells after 72 hrs after ATPlite kit assay; type: functional, cell-based; settings: Huh-7, 72 h; how it was run: as §1
# LNCaP = experiment: Antiproliferative activity against human LNCAP cells after 72 hrs after ATPlite kit assay; type: functional, cell-based; how it was run: as §1
# Hepatitis C virus [2] = experiment: Antiviral activity against HCV JFH1 infected in human Huh7.5.1 cells assessed as reduction in viral proteins at non-cytotoxic concentration after 72 hrs post compound dose by Western blotting method; type: functional, organism-based; settings: Hepacivirus hominis, Huh-7
# PC-3 = experiment: Antiproliferative activity against human PC3 cells after 72 hrs after ATPlite kit assay; type: functional, cell-based; settings: PC-3, 72 h; how it was run: as §1
# Cytochrome P450 2C9 = Cytochrome P450 2C9 (Homo sapiens, UniProt P11712); experiment: Inhibition of CYP2C9 in pooled human liver microsomes assessed as reduction in enzyme-mediated (S)-warfarin 7-hydroxylation by HPLC/MS-MS method; type: ADME, Microsome
# How it was run: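 Pooled HLM (0.1 mg/mL microsomal protein) incubated with (S)-warfarin 4 µM and compound at 1, 10 or 100 µM in 100 mM potassium phosphate, pH 7.4. Vehicle controls held 0.75% MeOH (v/v). Sulfaphenazole 1 µM served as positive control. 7-Hydroxywarfarin measured by HPLC/MS-MS. Means ± SD of triplicate incubations; two-way ANOVA with Tukey post hoc test.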
# Hepatitis C virus [3] = experiment: Antiviral activity against HCV JFH1 infected in human Huh7.5.1 cells assessed as reduction in viral proteins after 72 hrs post compound dose by Western blotting method; type: functional, organism-based, Hepacivirus hominis; settings: JFH1, Huh-7, 72 h
# Sequence of Cytochrome P450 2C9 (P11712 whole entry): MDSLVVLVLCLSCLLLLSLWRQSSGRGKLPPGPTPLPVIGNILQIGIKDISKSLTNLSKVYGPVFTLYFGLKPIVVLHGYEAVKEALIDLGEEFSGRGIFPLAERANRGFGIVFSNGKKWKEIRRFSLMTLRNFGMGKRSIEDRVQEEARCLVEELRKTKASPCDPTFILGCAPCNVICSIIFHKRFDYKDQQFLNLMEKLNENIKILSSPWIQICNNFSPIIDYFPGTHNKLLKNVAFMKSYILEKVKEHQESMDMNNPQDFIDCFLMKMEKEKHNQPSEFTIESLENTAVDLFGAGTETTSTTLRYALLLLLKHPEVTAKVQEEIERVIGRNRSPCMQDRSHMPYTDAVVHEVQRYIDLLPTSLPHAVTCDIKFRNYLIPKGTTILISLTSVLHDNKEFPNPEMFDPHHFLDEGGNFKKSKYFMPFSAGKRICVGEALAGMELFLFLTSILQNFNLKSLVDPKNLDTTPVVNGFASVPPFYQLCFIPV
SMILES,pIC50 (DU-145),pIC50 [1],pIC50 (LNCaP),Activity (Hepatitis C virus [2]),pIC50 (PC-3),"inhibition (INH) (Cytochrome P450 2C9; human, microsomes)",pIC50 (Cytochrome P450 2C9),pIC50 (Hepatitis C virus [3])
COc1cc(O)c2c(c1)O[C@H](c1ccc3c(c1)O[C@@H](c1ccc(O)c(OC)c1)[C@H](CO)O3)[C@@H](O)C2=O,4.71,4.88,4.70,Active,4.77,,,
COC[C@@H]1Oc2ccc([C@H]3Oc4cc(OC)cc(O)c4C(=O)[C@@H]3O)cc2O[C@H]1c1ccc(OC)c(OC)c1,4.77,,4.70,,4.66,,,
COC[C@@H]1Oc2ccc([C@H]3Oc4cc(OC)cc(OC)c4C(=O)[C@@H]3O)cc2O[C@H]1c1ccc(OC)c(OC)c1,4.62,4.81,4.52,Active,4.84,Not Active,,
COc1cc(OC)c2c(c1)O[C@H](c1ccc3c(c1)O[C@@H](c1ccc(OC)c(OC)c1)[C@H](CO)O3)[C@@H](O)C2=O,4.33,4.59,4.39,Active,4.44,,,
COc1cc(O)c2c(c1)O[C@H](c1ccc3c(c1)O[C@@H](c1ccc(OC)c(OC)c1)[C@H](CO)O3)[C@@H](O)C2=O,5.00,4.87,4.95,Active,5.09,,,
COc1cc([C@@H]2Oc3cc([C@H]4Oc5cc(O)cc(O)c5C(=O)[C@@H]4O)ccc3O[C@H]2CO)ccc1O [SILYBIN B],4.21,4.25,4.16,,4.22,,5.09,4.40
